Results published in ChEMBL document CHEMBL1123375, “Carbocyclic puromycin: synthesis and inhibition of protein biosynthesis” (1986).
≈ marks a conversion by molar mass, not a printed value.

Experiments:
[1] = species on record: Rattus norvegicus; assay: (§1) Kinetic constant was evaluated by using peptidyl transferase assay against Rat liver ribosome system; type: functional
How it was run: (§2)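 Ac-[3H]-L-Phe-tRNA (22 pmol) prebound 60 min at 37°C to rat liver ribosomes (4.0 A260 units) with poly(U), 1.6 mM GTP, FWR, 15 mM Mg(OAc)2, 100 mM Tris-HCl pH 7.5, 100 mM NH4Cl. Mixture added to puromycin compound, 37°C for varying times. Product extracted into ethyl acetate and counted. Km and Vmax by Wilkinson analysis.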

[2] = test system: Escherichia coli; assay: Ratio of kinetic parameter Vmax to that of Km in Escherichia coli ribosome system; parameters: unit not given here
How it was run: (§3)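 Ac-[14C]-L-Phe-tRNA (21 pmol) prebound 8 min at 28°C to washed E. coli ribosomes (2.78 A260 units) with poly(U), 1.50 mM GTP, FWR, 20 mM Mg(OAc)2, 130 mM Tris-HCl pH 7.5, 130 mM NH4Cl. Reaction started with puromycin compound in water, run for timed intervals, then stopped with NaOH. Ethyl acetate-extracted product counted, blank-corrected. Km and Vmax by Wilkinson analysis, triplicates.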

[3] = species on record: Rattus norvegicus; assay: Ratio of kinetic parameter Vmax to that of Km in Rat liver ribosome; parameters: unit not given here; how it was run: as §2
[4] = species on record: Rattus norvegicus; assay: as §1; how it was run: as §2
[5] = test system: Escherichia coli; assay: Substrate efficiency was evaluated by using peptidyl transferase assay against Escherichia coli ribosome system; type: functional; how it was run: as §3
[6] = species on record: Rattus norvegicus; assay: Substrate efficiency was evaluated by using peptidyl transferase assay against Rat liver ribosome system; type: functional; how it was run: as §2
[7] = test system: Escherichia coli; assay: (§4) Kinetic constant was evaluated by using peptidyl transferase assay against Escherichia coli ribosome system; type: functional; how it was run: as §3
[8] = Compound was evaluated for the cytotoxicity by using P-388 in vitro assay against P-388 mouse lymphoid leukemia cells in 4 mL of Fischer's medium with 10% horse serum.; type: functional; conditions: P388, read-out: ED50 (the source's name)
How it was run: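 Twofold dilution series in duplicate tubes, each seeded with 4×10^5 cells, incubated 72 h at 37°C, stoppered and held at a 30° angle without agitation, rotated twice daily. Growth read by hemocytometer count, inoculum subtracted. Percent inhibition calculated against controls, ED50 derived from this.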

[9] = test system: Escherichia coli; assay: as §4; how it was run: as §3
[10] = species on record: Rattus norvegicus; assay: Substrate efficiency of the compound was evaluated by using peptidyl transferase assay against Rat liver ribosome system; type: functional; how it was run: as §2
[11] = species on record: Rattus norvegicus; assay: Substrate efficiency was evaluated by using peptidyl transferase assay against Rat liver ribosome system.; type: functional; how it was run: as §2

| SMILES | Km [1] [µM] | Ratio [2] | Ratio [3] | Vmax [4] [c.p.m.] | Efficiency [5] [%] | Efficiency [6] [%] | Km [7] [µM] | EC50 [8] [µg/mL] | Vmax [9] [c.p.m.] | Km [4] [µM] | Efficiency [10] [%] | Efficiency [11] [%] | Km [9] [µM] |
| --- | --- | --- | --- | --- | --- | --- | --- | --- | --- | --- | --- | --- | --- |
| COc1ccc(C[C@H](N)C(=O)N[C@H]2[C@@H](O)[C@H](n3cnc4c(N(C)C)ncnc43)O[C@@H]2CO)cc1 [PUROMYCIN] | 255 | 10200 | 55700 | 14200 | 100 | 100 | 186 | 0.3 (≈ 0.636 µM) | 1890 |  |  |  |  |
| COc1ccc(CC(N)C(=O)N[C@@H]2[C@@H](CO)C[C@@H](n3cnc4c(N(C)C)ncnc43)[C@@H]2O)cc1 (stereo partly specified) |  | 4540 | 12400 | 3720 | 45 | 22 | 187 | 0.3 (≈ 0.639 µM) | 850 | 300 |  |  |  |
| COc1ccc(CC(N)C(=O)N[C@H]2[C@@H](O)[C@H](n3cnc4c(N(C)C)ncnc43)O[C@@H]2C)cc1 (stereo partly specified) |  | 8220 | 23300 | 14200 | 81 |  | 230 | 0.3 (≈ 0.659 µM) | 1890 | 610 | 42 |  |  |
| COc1ccc(CC(N)C(=O)N[C@@H]2CC[C@@H](n3cnc4c(N(C)C)ncnc43)[C@@H]2O)cc1 (stereo partly specified) |  | 3420 | 3160 | 871 | 34 |  |  | 0.8 (≈ 1.82 µM) | 644 | 276 |  | 5.7 | 188 |
